Data from ChEMBL document CHEMBL4346672, “Antimicrobial and KPC/AmpC inhibitory activity of functionalized benzosiloxaboroles” (Eur J Med Chem, 2019).
In brackets after ≈: the same amount, converted by molar mass. Activity calls are given as the source filed them. No cut-off for these calls is given here.

These molecules were tested on Candida tropicalis (assay: Antifungal activity against Candida tropicalis IBA 171 assessed as decrease in fungal cell growth at 0.78 to 12.5 mg/L incubated for 24 hrs by CLSI broth dilution method). Settings: IBA 171, 24 h.
Type: functional
Summary of the method: (§1)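 Yeast broth dilution in RPMI 1640 with 2% glucose, compounds in DMSO. Yeasts pre-grown on Sabouraud dextrose agar. Growth read after 35 °C, 24 h.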

Compound | MIC [mg/L]
C[Si]1(C)OB(O)c2ccc(C=O)c(F)c21 | 200 (≈ 893 µM)
C[Si]1(C)OB(O)c2cccc(B(O)O)c21 | 400 (≈ 1800 µM)
C[Si]1(C)OB(O)c2c(C=O)cc(F)c(F)c21 | 200 (≈ 826 µM)
C[Si]1(C)OB(O)c2cc(F)c(F)cc21 | 0.78 (≈ 3.64 µM)

Continued by falling MIC, values first:

MIC [mg/L] | Compound
50 (≈ 255 µM) | C[Si]1(C)OB(O)c2cccc(F)c21
25 (≈ 140 µM) | C[Si]1(C)OB(O)c2ccccc21

These molecules were tested on Staphylococcus epidermidis (assay: Antibacterial activity against Staphylococcus epidermidis ATCC 12228 measured after 18 hrs by CLSI broth dilution method). Settings: ATCC 12228, 18 h.
Type: functional
Summary of the method: (§2)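 Broth MIC in Mueller-Hinton II broth following CLSI, compounds dissolved in DMSO. Strains subcultured twice on tryptic soy agar before testing. Growth read after 35 °C, 18 h.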

Compound | MIC [mg/L]
C[Si]1(C)OB(O)c2ccc(C=O)c(F)c21 | 50 (≈ 223 µM)
C[Si]1(C)OB(O)c2cccc(B(O)O)c21 | 200 (≈ 901 µM)
C[Si]1(C)OB(O)c2c(C=O)cc(F)c(F)c21 | 100 (≈ 413 µM)
C[Si]1(C)OB(O)c2cc(F)c(F)cc21 | 50 (≈ 234 µM)

The remaining lines, values ahead:

MIC [mg/L] | Compound
25 (≈ 128 µM) | C[Si]1(C)OB(O)c2cccc(F)c21
50 (≈ 281 µM) | C[Si]1(C)OB(O)c2ccccc21

These molecules were tested on Pseudomonas aeruginosa (assay: Antibacterial activity against Pseudomonas aeruginosa ATCC 27853 assessed as fold reduction of MIC in presence of efflux pump inhibitor PAbetaN incubated for 18 hrs microdilution method). Settings: not given.
Type: functional
Summary of the method: (§3)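 MICs determined with and without PAβN at 50 mg/L in Mueller-Hinton broth containing 1 mM MgSO₄. 2-fold serial dilutions per CLSI. Fold change taken from the paired MICs after 35 °C, 18 h.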

Compound | fold change (FC)
C[Si]1(C)OB(O)c2ccccc21 | 8
C[Si]1(C)OB(O)c2ccc(C=O)c(F)c21 | 4
C[Si]1(C)OB(O)c2cccc(F)c21 | 16
C[Si]1(C)OB(O)c2cccc(B(O)O)c21 | 4
C[Si]1(C)OB(O)c2c(C=O)cc(F)c(F)c21 | 4
C[Si]1(C)OB(O)c2cc(F)c(F)cc21 | 8

These molecules were tested on Saccharomyces cerevisiae (assay: Antifungal activity against Saccharomyces cerevisiae ATCC 9763 assessed as decrease in fungal cell growth at 0.78 to 12.5 mg/L incubated for 24 hrs by CLSI broth dilution method). Settings: ATCC 9763, 24 h.
Type: functional
Summary of the method: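 Yeast strain subcultured on Sabouraud dextrose agar for 24–48 h at 30 °C before testing. Compounds dissolved in DMSO.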

Compound | MIC [mg/L]
C[Si]1(C)OB(O)c2ccc(C=O)c(F)c21 | > 400
C[Si]1(C)OB(O)c2cccc(B(O)O)c21 | 50 (≈ 225 µM)
C[Si]1(C)OB(O)c2c(C=O)cc(F)c(F)c21 | 100 (≈ 413 µM)
C[Si]1(C)OB(O)c2cc(F)c(F)cc21 | 3.12 (≈ 14.6 µM)

Second part, the molecule after the results:

MIC [mg/L] | Compound
6.25 (≈ 31.9 µM) | C[Si]1(C)OB(O)c2cccc(F)c21
3.12 (≈ 17.5 µM) | C[Si]1(C)OB(O)c2ccccc21

Each molecule was assayed on Pichia kudriavzevii (assay: Antifungal activity against Candida krusei ATCC 6258 assessed as decrease in fungal cell growth at 0.78 to 12.5 mg/L incubated for 24 hrs by CLSI broth dilution method). Settings: ATCC 6258, 24 h.
Type: functional
Summary of the method: as §1

Compound | MIC [mg/L]
C[Si]1(C)OB(O)c2ccc(C=O)c(F)c21 | > 400
C[Si]1(C)OB(O)c2cccc(B(O)O)c21 | 50 (≈ 225 µM)
C[Si]1(C)OB(O)c2c(C=O)cc(F)c(F)c21 | > 400
C[Si]1(C)OB(O)c2cc(F)c(F)cc21 | 50 (≈ 234 µM)

The remaining lines, values ahead:

MIC [mg/L] | Compound
50 (≈ 255 µM) | C[Si]1(C)OB(O)c2cccc(F)c21
25 (≈ 140 µM) | C[Si]1(C)OB(O)c2ccccc21

What follows are molecules tested on Enterobacter cloacae (assay: Antibacterial activity against Enterobacter cloacae DSM 6234 assessed as diameter of zone inhibition measured after 18 hrs by CLSI disc diffusion method). Settings: not given.
Type: functional
Summary of the method: (§4)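 Disc diffusion on Mueller-Hinton II agar. Compounds dissolved in DMSO. Strains stored at -80 °C and subcultured twice on tryptic soy agar before testing. Inhibition zones read after 35 °C, 18 h.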

Compound | diameter of the inhibition zone (DIZ)
C[Si]1(C)OB(O)c2ccccc21 | inactive
C[Si]1(C)OB(O)c2ccc(C=O)c(F)c21 | inactive
C[Si]1(C)OB(O)c2cccc(F)c21 | inactive
C[Si]1(C)OB(O)c2cccc(B(O)O)c21 | inactive
C[Si]1(C)OB(O)c2c(C=O)cc(F)c(F)c21 | inactive
C[Si]1(C)OB(O)c2cc(F)c(F)cc21 | inactive

Each molecule was assayed on Enterobacter cloacae (assay: Antibacterial activity against Enterobacter cloacae DSM 6234 assessed as fold reduction of MIC in presence of efflux pump inhibitor PAbetaN incubated for 18 hrs by broth microdilution method). Settings: not given.
Type: functional
Summary of the method: as §3

Compound | fold change (FC)
C[Si]1(C)OB(O)c2ccccc21 | 4
C[Si]1(C)OB(O)c2ccc(C=O)c(F)c21 | 16
C[Si]1(C)OB(O)c2cccc(F)c21 | 32
C[Si]1(C)OB(O)c2cccc(B(O)O)c21 | 8
C[Si]1(C)OB(O)c2c(C=O)cc(F)c(F)c21 | 64
C[Si]1(C)OB(O)c2cc(F)c(F)cc21 | 32

What follows are molecules tested on Escherichia coli (assay: Antibacterial activity against Escherichia coli ATCC 25922 measured after 18 hrs by CLSI broth dilution method). Settings: ATCC 25922, 18 h.
Type: functional
Summary of the method: as §2

Compound | MIC [mg/L]
C[Si]1(C)OB(O)c2ccc(C=O)c(F)c21 | > 400
C[Si]1(C)OB(O)c2cccc(B(O)O)c21 | > 400
C[Si]1(C)OB(O)c2c(C=O)cc(F)c(F)c21 | > 400
C[Si]1(C)OB(O)c2cc(F)c(F)cc21 | > 400

Next, values leading:

MIC [mg/L] | Compound
400 (≈ 2040 µM) | C[Si]1(C)OB(O)c2cccc(F)c21
> 200 | C[Si]1(C)OB(O)c2ccccc21

Each molecule was assayed on Staphylococcus aureus (assay: Bactericidal activity against Staphylococcus aureus ATCC 6538P measured after 18 hrs by CLSI broth dilution method). Settings: not given.
Type: functional
Summary of the method: (§5)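 Strains stored at -80 °C and subcultured twice on tryptic soy agar before testing. Compounds dissolved in DMSO. […] MBC then determined per CLSI recommendations.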

Compound | MBC [mg/L]
C[Si]1(C)OB(O)c2ccc(C=O)c(F)c21 | 100 (≈ 446 µM)
C[Si]1(C)OB(O)c2c(C=O)cc(F)c(F)c21 | 100 (≈ 413 µM)

The molecules below were run on Staphylococcus epidermidis (assay: Bactericidal activity against Staphylococcus epidermidis ATCC 12228 measured after 18 hrs by CLSI broth dilution method). Settings: ATCC 12228, 18 h.
Type: functional
Summary of the method: as §5

Compound | MBC [mg/L]
C[Si]1(C)OB(O)c2ccc(C=O)c(F)c21 | 100 (≈ 446 µM)
C[Si]1(C)OB(O)c2c(C=O)cc(F)c(F)c21 | 400 (≈ 1650 µM)

What follows are molecules tested on Candida albicans (assay: Antifungal activity against Candida albicans ATCC 90028 assessed as decrease in fungal cell growth at 0.78 to 12.5 mg/L incubated for 24 hrs by CLSI broth dilution method). Settings: ATCC 90028, 24 h.
Type: functional
Summary of the method: as §1

Compound | MIC [mg/L]
C[Si]1(C)OB(O)c2ccc(C=O)c(F)c21 | 400 (≈ 1790 µM)
C[Si]1(C)OB(O)c2cccc(B(O)O)c21 | > 400
C[Si]1(C)OB(O)c2c(C=O)cc(F)c(F)c21 | 400 (≈ 1650 µM)
C[Si]1(C)OB(O)c2cc(F)c(F)cc21 | 50 (≈ 234 µM)

Second part, the molecule after the results:

MIC [mg/L] | Compound
50 (≈ 255 µM) | C[Si]1(C)OB(O)c2cccc(F)c21
100 (≈ 562 µM) | C[Si]1(C)OB(O)c2ccccc21

Each molecule was assayed on Acinetobacter baumannii (assay: Antibacterial activity against Acinetobacter baumannii ATCC 19606 assessed as fold reduction of MIC in presence of efflux pump inhibitor PAbetaN incubated for 18 hrs by broth microdilution method). Settings: not given.
Type: functional
Summary of the method: as §3

Compound | fold change (FC)
C[Si]1(C)OB(O)c2ccccc21 | 4
C[Si]1(C)OB(O)c2ccc(C=O)c(F)c21 | 4
C[Si]1(C)OB(O)c2cccc(F)c21 | 4
C[Si]1(C)OB(O)c2cccc(B(O)O)c21 | 2
C[Si]1(C)OB(O)c2c(C=O)cc(F)c(F)c21 | 2
C[Si]1(C)OB(O)c2cc(F)c(F)cc21 | 8

What follows are molecules tested on Stenotrophomonas maltophilia (assay: Antibacterial activity against Stenotrophomonas maltophilia ATCC 13637 assessed as diameter of zone inhibition measured after 18 hrs by CLSI disc diffusion method). Settings: not given.
Type: functional
Summary of the method: as §4

Compound | diameter of the inhibition zone (DIZ)
C[Si]1(C)OB(O)c2ccccc21 | inactive
C[Si]1(C)OB(O)c2ccc(C=O)c(F)c21 | inactive
C[Si]1(C)OB(O)c2cccc(F)c21 | 11 mm
C[Si]1(C)OB(O)c2cccc(B(O)O)c21 | 12 mm
C[Si]1(C)OB(O)c2c(C=O)cc(F)c(F)c21 | inactive
C[Si]1(C)OB(O)c2cc(F)c(F)cc21 | 14 mm

What follows are molecules tested on Pseudomonas aeruginosa (assay: Antibacterial activity against Pseudomonas aeruginosa ATCC 27853 assessed as diameter of zone inhibition measured after 18 hrs by CLSI disc diffusion method). Settings: not given.
Type: functional, organism-based
Summary of the method: as §4

Compound | diameter of the inhibition zone (DIZ)
C[Si]1(C)OB(O)c2ccccc21 | inactive
C[Si]1(C)OB(O)c2ccc(C=O)c(F)c21 | inactive
C[Si]1(C)OB(O)c2cccc(F)c21 | inactive
C[Si]1(C)OB(O)c2cccc(B(O)O)c21 | inactive
C[Si]1(C)OB(O)c2c(C=O)cc(F)c(F)c21 | inactive
C[Si]1(C)OB(O)c2cc(F)c(F)cc21 | inactive

Each molecule was assayed on Saccharomyces cerevisiae (assay: Antifungal activity against Saccharomyces cerevisiae ATCC 9763 diameter of zone inhibition incubated for 24 hrs by CLSI disc diffusion method). Settings: not given.
Type: functional
Summary of the method: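 Disc-diffusion run on Mueller-Hinton II agar with 2% glucose and 0.5 mg/L methylene blue, using compounds in DMSO. Yeast was precultured on Sabouraud dextrose agar (24–48 h, 30 °C). Zones read after 24 h at 35 °C.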

Compound | diameter of the inhibition zone (DIZ)
C[Si]1(C)OB(O)c2ccccc21 | 36 mm
C[Si]1(C)OB(O)c2ccc(C=O)c(F)c21 | inactive
C[Si]1(C)OB(O)c2cccc(F)c21 | 45 mm
C[Si]1(C)OB(O)c2cccc(B(O)O)c21 | inactive
C[Si]1(C)OB(O)c2c(C=O)cc(F)c(F)c21 | 13 mm
C[Si]1(C)OB(O)c2cc(F)c(F)cc21 | 57 mm

These molecules were tested on Serratia marcescens (assay: Antibacterial activity against Serratia marcescens ATCC 13880 assessed as fold reduction of MIC in presence of efflux pump inhibitor PAbetaN incubated for 18 hrs by broth microdilution method). Settings: not given.
Type: functional
Summary of the method: as §3

Compound | fold change (FC)
C[Si]1(C)OB(O)c2ccccc21 | 0
C[Si]1(C)OB(O)c2ccc(C=O)c(F)c21 | 16
C[Si]1(C)OB(O)c2cccc(F)c21 | 4
C[Si]1(C)OB(O)c2cccc(B(O)O)c21 | 2
C[Si]1(C)OB(O)c2c(C=O)cc(F)c(F)c21 | 2
C[Si]1(C)OB(O)c2cc(F)c(F)cc21 | 4
